KLK5 inh: human KLK5 protease inhibitors, primary screen, biochemical, 1536-well | Kallikrein-5 (Homo sapiens), Q9Y337 | recombinant hK5, fluorogenic AMC substrate cleavage | inhibition, % at 5 µM | 210,000 compounds, 0.59% hits;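 active = inhibition of 40% or more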
thrombin 1536: human alpha-thrombin inhibitors, primary screen, counter-screen for coagulation protease inhibitor project, biochemical, 1536-well, fluorogenic AMC substrate; Boc-VPR-AMC fluorogenic substrate cleavage; 220,000 compounds, 0.26% hits; Prothrombin (Homo sapiens), P00734; inhibition, % at 5 µM;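 active = inhibition at or above 40%; inactive = inhibition below 40%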
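System – human alpha-thrombin · Medium – pH 7.5 Tris (50 mM) with NaCl 150 mM, Tween 20 0.05% · Compound – single-point dosing at 5 µM, 0.2% DMSO · Incubation – enzyme reaction carried out at room temperature · Technique – fluorescence of released AMC, ex 355 nm, em 460 nm · Read-out basis – % inhibition of thrombin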
FXIa inh: human FXIa protease inhibitors, primary screen, biochemical, 1536-well; purified FXIa, Boc-Glu-Ala-Arg-AMC fluorogenic substrate; inhibition, % at 5 µM; 220,000 compounds, 0.14% hits;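 active = inhibition of at least 40%; inactive = inhibition below 40%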;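 also: fluorescence of freed AMC excited at 355 nm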
Furin inh: human furin inhibitors, primary screen, biochemical, fluorescence intensity; P09958; purified furin, fluorogenic substrate cleavage; inhibition, % at 20 µM or 30 µM; 220,000 compounds, 0.061% hits; AID 463115, 2010; in the data active = inhibition above about 25%
FXIIa inh 1536: human FXIIa protease inhibitors, primary screen, biochemical, 1536-well; Coagulation factor XII (Homo sapiens), P00748; 220,000 compounds, 0.3% hits; purified FXIIa, Boc-QGR-AMC fluorogenic substrate, 2 h; inhibition, % at 5 µM; in the data active = inhibition above about 40%
Of the large screens only hits and unclear results are named; the others gave an inactive call. Sampled rows, rich in hits. Any-hit rate of the full collection: about 1.1%.

COc1ccccc1Nc1ncc(C(=O)N2CCN(Cc3ccc(OC)c(OC)c3OC)CC2)c2ccccc12	none
COc1ccc(C(C)C)cc1S(=O)(=O)Nc1ccncc1	thrombin 1536 46
Cc1nc(SCC(=O)NC(C)(C#N)C2CC2)c2c(-c3cccs3)csc2n1 (stereo not given)	none
COc1cccc(Cn2cnc3c(N)c(C)c(C)cc32)c1	none
Cc1ccc(/C=c2\sc3nc(-c4ccccc4Br)nn3c2=O)o1	thrombin 1536 104
COc1cccc(-n2c([S-])c(C(=O)Nc3ccc(C(F)(F)F)cc3)[n+]3ccccc23)c1	none
O=C1c2ccccc2C(Nc2ccc3c(c2)OCCO3)N1c1ccc(Cl)cn1 (stereo not given)	none
Cc1cc(NS(=O)(=O)c2ccc(NC(=O)CSc3nnc(-c4ccco4)n3N)cc2)nc(C)n1	thrombin 1536 61.9
CSc1nc(-c2ccccc2)nc(N)c1C(C)=O	KLK5 inh 45
CCCC(=O)Nc1cccc(Oc2nc(C)cc(C)c2C#N)c1	Furin inh 37
COCCNC(=O)C(c1ccc(C)o1)N(C(=O)c1snc(C(N)=O)c1N)c1ccc(C)c(C)c1 (stereo not given)	KLK5 inh 44
CC(C)c1ccccc1NC(=S)NCc1ccncc1	none
CCCCS(=O)(=O)c1sc2nc3c(cc2c1N)CCCC3	KLK5 inh 42
CC(=O)c1ccc(O)c(CSC2=NCCS2)c1	thrombin 1536 67
COc1ccc(CCNC(=O)c2ccc(N3CCCC3=O)cc2)cc1OC	Furin inh 26.3
O=C(OCC(=O)N1CCc2ccccc21)c1ccccc1	none
COC(=O)/C(=C/Nc1ccc(O)cc1)[N+](=O)[O-]	none
COc1ccc(OC)c2c(C)c(C)[nH]c12	none
COc1cc(/C=N/NC(=O)Cn2cnc3ccccc3c2=O)ccc1O	none
COC(=O)CC1C(=O)NCCN1C(=S)Nc1cccc(C)c1 (stereo not given)	FXIIa inh 1536 44.9
O=C(CCN1C(=O)c2ccccc2C1=O)N(CCO)Cc1ccccc1	Furin inh 27
Cc1ccc(CCNC(=O)C2CCCN(C(=O)c3cc4sccc4n3C)C2)cc1 (stereo not given)	KLK5 inh 46.6
CSCCC(NC(=O)c1ccc(Br)cc1)C(=O)O (stereo not given)	none
COC(C/C=C/[C@H](O)COCc1ccccc1)OC	none
O=C(CSc1nc(-c2ccccc2)cs1)Nc1ccccc1[N+](=O)[O-]	none
COC(=O)C1=C(C)NC(=S)NC1c1ccco1 (stereo not given)	none (no result: thrombin 1536)
CC(C)Oc1ccc(CNC(=S)N/N=C/c2ccc([N+](=O)[O-])cc2)cc1	FXIIa inh 1536 53
CCCCCCCCNC1=CC(=O)CC(C)(C)C1	KLK5 inh 50
Clc1ccc(C2CSc3c4ncnc-4ncn32)cc1 (stereo not given)	KLK5 inh 46
CCOc1ccc(N(C(C)=O)c2nc(C)cc(C)c2C#N)cc1	KLK5 inh 51.5
CCC(=O)Oc1ccc(C(=O)Nc2ccc3c(c2)OCO3)cc1	none (no result: FXIIa inh 1536)
COC(=O)c1ccc(CNCC(=O)Nc2ccc(C(=O)OC)cc2)cc1	none
CN(c1cccc(NC(=O)CN(c2cccc(Cl)c2)S(=O)(=O)c2ccc(Cl)cc2)c1)S(C)(=O)=O	none
O=C(CNCc1ccc(Cl)cc1)Nc1ccc2c(c1)OCCO2	none
CCOC(=O)c1cc(CC)sc1/N=C/C1C(=O)CCCC1=O	none
O=C(COc1ccccc1)Nc1ccc(CN2CCCCC2)cc1	none
COc1ccccc1N1CCN(C/C(O)=C(\C#N)c2nc(-c3ccccc3)cs2)CC1	FXIIa inh 1536 43
Cc1cc(NC(=O)CSc2nc3ccccc3c(=O)n2-c2ccccc2)no1	KLK5 inh 43
O=c1oc(-c2ccco2)nc2c1cnn2-c1ccccc1	FXIIa inh 1536 48
O=C1CCCc2c1[nH]c1c(Br)cccc21	none
COc1cc2c(cc1OC)C1C(C(=O)Nc3ccccc3N3CCN(C)CC3)c3ccccc3C(=O)N1CC2 (stereo not given)	none
Cc1ccc(OCc2nnc(SCC(=O)c3ccccc3)n2Cc2ccco2)cc1	none
O=C(OCC(=O)N1CCCc2ccccc21)c1ccc(Cl)nc1	FXIIa inh 1536 47
CC(C)N1CC(O)=C(c2nc3ccccc3[nH]2)C1=N	none
Cc1ccc(C(=O)N/C(=C/c2ccc(-c3cccc([N+](=O)[O-])c3)o2)C(=O)NC(C)(C)C)cc1	FXIIa inh 1536 43

Assay outcomes (PubChem)
